Compounds with a hit are over-represented: about 3.5% of the library has one in this group of screens.
MrgX1 antagonist: antagonists of human MrgX1 receptor; hit rate 1.3% among 310,000; B-score at 10 µM; MRGX1-HEK293 calcium flux, Fluo-4, BAM8-22 antagonism; active compounds read low; AID 588676;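 active means calcium-response B-score plate-corrected more than 3 library SD below zero, starting fluorescence within 5 deviations, no agonist response on first addition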;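 further: peak minus trough fluorescence over baseline after final BAM8-22 challenge near maximal dose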
Target sequence (Q96LB2 whole entry, looked up): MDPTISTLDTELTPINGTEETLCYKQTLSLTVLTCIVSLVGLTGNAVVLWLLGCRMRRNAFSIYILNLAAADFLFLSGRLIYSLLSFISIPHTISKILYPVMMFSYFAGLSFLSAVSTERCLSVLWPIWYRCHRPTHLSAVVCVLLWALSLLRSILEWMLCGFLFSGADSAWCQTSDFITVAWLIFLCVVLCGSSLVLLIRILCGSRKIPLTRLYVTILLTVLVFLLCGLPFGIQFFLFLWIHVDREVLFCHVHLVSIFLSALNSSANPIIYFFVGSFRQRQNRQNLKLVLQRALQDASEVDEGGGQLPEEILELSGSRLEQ
MrgX1 agonist: human MrgX1 receptor agonism, primary screen. Q96LB2. MrgX1-HEK293 cells, Fluo-4 calcium fluorescence, agonist mode; active compounds read high. B-score at 10 µM. hit rate 0.44% among 310,000;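 active means calcium response B-score plate-corrected fluorescence ratio at least 3 library SD, with starting fluorescence B-score inside 5 SD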
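Test system: HEK293 cells stably expressing human MrgX1 receptor; Input: fifteen thousand cells per well; Dosing: compound delivered in addition one of three; Schedule: overnight seeding, then 1 h dark dye loading; Technique: Fluo-4 NW calcium fluorescence; Measure: B-scored fluorescence response ratio; Controls: positive and negative controls per plate.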
RGS4 act: potentiators or activators of RGS4. HEK293 M3R/inducible RGS4, carbachol calcium flux Fluo4; active compounds read low. B-score at 10 µM. hit rate 0.92% among 310,000;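 active means B-score of the integrated calcium signal more than 4 SD below the library mean, with starting fluorescence not abnormally high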;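 further: negative B-score means reduced calcium response which marks RGS4 activation or potentiation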
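Material: M3R-expressing HEK293 line, RGS4 induced by doxycycline | Schedule: Overnight RGS4 induction, 30 min dye load 37 °C, 20 min compound RT | Measured by: Fluo4 fluorescence kinetic imaging of calcium | Read-out: Integrated calcium ratio converted to B score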
MrgX1 PAM: allosterically activates human MrgX1 receptor signaling; B-score at 10 µM; hit rate 0.63% among 310,000; MrgX1-HEK293, Fluo-4 calcium flux, FDSS; active compounds read high; Q96LB2;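 active means plate-corrected calcium response at least 3 library SD above typical, normal starting fluorescence, not activating the receptor alone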;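 further: compound read alongside a low EC10 to EC30 dose of BAM8-22 agonist; peak minus trough fluorescence over baseline measured at the second addition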
RGS4 inh: human RGS4 inhibition. HEK293 M3R/RGS4 inducible, Fluo-4 calcium flux; active compounds read high; triggered by carbachol at its EC20. B-score at 10 µM. hit rate 0.45% among 310,000. AID 463165;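 active means B-score, a plate-corrected calcium signal, over three deviations above library mean, with baseline fluorescence within five deviations of library mean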;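 further: RGS4 expression induced by doxycycline in cells with stable M3 receptor; B-score is computed from the integrated fluorescence ratio over baseline after carbachol; higher B-score means a larger calcium signal and so more RGS4 inhibition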
Target sequence (P49798 whole entry, looked up): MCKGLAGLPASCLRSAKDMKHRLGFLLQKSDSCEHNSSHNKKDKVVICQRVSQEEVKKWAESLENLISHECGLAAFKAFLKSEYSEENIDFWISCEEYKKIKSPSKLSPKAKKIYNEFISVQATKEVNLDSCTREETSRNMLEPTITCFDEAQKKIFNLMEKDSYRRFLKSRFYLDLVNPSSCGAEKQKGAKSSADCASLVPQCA
An asterisk follows results filed as active; i = inactive; x = no result shown.

SMILES	MrgX1 antagonist	MrgX1 agonist	RGS4 act	MrgX1 PAM	RGS4 inh
O=C1OCCC1Sc1nc2cc(Cl)ccc2n1Cc1ccccc1 (stereo unspecified)	i	i	i	i	i
c1ccc(-c2ccc(CN3CCN(c4ncccn4)CC3)cc2)cc1	i	i	-7*	i	i
COc1ccc(/C=C2\SC(N3CCc4ccccc4C3)=NC2=O)cc1OC	i	i	i	i	i
CCOC(=O)C1CCCN(C(=O)C2CCN(S(=O)(=O)c3ccc4ccccc4c3)CC2)C1 (stereo unspecified)	i	i	i	i	i
CCOc1cc(N)c(Cl)cc1C(=O)NCC1CN(Cc2ccc(F)cc2)CCO1 (stereo unspecified)	-8.6*	i	i	i	i
COc1ccc(O)c(/C=C2/SC(=S)N(Cc3ccccc3)C2=O)c1	-5.1*	i	i	i	i
C=CCN(c1ccc(C(=O)NCCSc2ccccc2)cc1)S(C)(=O)=O	i	i	i	i	i
CCOC(=O)c1c(-c2cccc([N+](=O)[O-])c2)csc1NC(=O)C1CC1	i	i	-7.7*	i	i
O=C(Nc1ccc(Cl)c([N+](=O)[O-])c1)C(Sc1ccccc1)c1ccccc1 (stereo unspecified)	i	i	-8.6*	i	i
COc1ccc2oc(=O)cc(-c3cc4cccc(OC)c4o3)c2c1	i	i	i	i	i
COc1ccc(C(=O)C/C(=C\C(=O)c2ccc(C)cc2)c2ccccc2)cc1	-5.6*	i	-7.1*	i	i
O=C(OCc1nnc(-c2ccccc2)o1)c1cn(-c2ccccc2)nc1-c1ccccc1	i	i	i	i	i
O=C(NC1(C(F)(F)F)C(=O)Nc2c1c(=O)[nH]c(=O)n2Cc1ccccc1)c1ccc(Cl)cc1 (stereo unspecified)	i	i	i	i	i
CCc1ccc(NC(=O)CS(=O)CC(=O)NCC2OCCc3ccccc32)cc1 (stereo unspecified)	i	i	i	i	i
CCOc1ccc(NC(=O)NNC(=O)COc2ccc3ccccc3c2)cc1	-6.7*	i	i	i	i
CN1CCC=C(C(=O)N2c3ccccc3Sc3ccc(Cl)cc32)C1	i	i	-10*	i	i
O=C1S/C(=C/c2ccc(N3CCOCC3)o2)C(=O)N1Cc1ccc(F)cc1	i	46*	i	i	i
O=C1/C(=C/c2c[nH]c3ccccc23)CCC/C1=C\c1c[nH]c2ccccc12	i	i	i	8.6*	i
CCCCCCn1nc(C(=O)OCC(=O)c2c(N)n(C)c(=O)n(C)c2=O)c2ccccc2c1=O	i	i	-8.7*	i	i
O=[N+]([O-])c1cccc(S(=O)(=O)Nc2ccc(-c3ccc(N4CCOCC4)nn3)cc2)c1	i	i	i	7.8*	i
CN1CCN(C(=O)C2CCC(=O)N(Cc3cccc(C(F)(F)F)c3)C2)CC1 (stereo unspecified)	i	i	i	i	i
O=C(c1ccccc1-c1ccccc1)N1CCCC1	i	i	i	i	i
Cn1c(O)c(C=Nc2ccc(Br)cc2)sc1=O	i	i	i	i	i
CN(C)c1ccc2nc3ccc(=[N+](C)C)cc-3sc2c1	i	i	-7.5*	i	i
O=C(COc1ccccc1)N1CCc2ccccc21	i	i	i	i	i
SMILES	MrgX1 antagonist	MrgX1 agonist	RGS4 act	MrgX1 PAM	RGS4 inh
CCC(=O)CCC(=O)c1ccc2ccccc2c1	i	i	i	i	i
COc1ccc(-n2c3c(cc(C(=O)Nc4ccc(C)cc4)c2=O)C(=O)CCC3)cc1	i	i	i	i	i
CC(C)(C)c1cc(CCC(=O)NCc2ccncc2)cc(C(C)(C)C)c1O	i	i	i	i	i
CC1S/C(=N/N=C/c2cccs2)NC1=O (stereo unspecified)	i	i	i	i	i
Cc1nn2c3ccccc3n(CCN3CCCCC3)c2nc1=O	-6*	i	i	i	i
O=C(c1cccc([N+](=O)[O-])c1)N1CCCN(C(=O)c2cccc([N+](=O)[O-])c2)CC1	i	i	i	i	i
COc1ccc(-c2ccc(=O)n(Cc3cccc(Cl)c3)n2)cc1	i	i	i	7.9*	i
CCOc1ccc(C=O)cc1CN1CCCCC1	-5.8*	i	i	i	i
COc1cccc(-c2nnc(SCC(=O)Nc3cc(C)ccc3OC)n2N)c1	i	i	i	i	i
O=C(CSc1nccn(-c2cccc(F)c2)c1=O)Nc1ccc(Cl)cc1F	i	i	i	i	i
COCc1cc(Sc2c(Cl)cccc2Cl)nc(-c2ccccc2)n1	i	i	i	9.3*	i
CC1CCCN(CCOCCOc2ccc(Br)cc2Cl)C1 (stereo unspecified)	i	i	-7.5*	i	i
O=C1NC(=Nc2ccccc2Cl)S/C1=C\c1cc([N+](=O)[O-])ccc1O	i	i	i	i	i
OCCNc1c2ccccc2nc2c(F)c(F)c(F)c(F)c12	-8*	i	i	i	i
Nc1ncnc2c1ncn2[C@H]1C[C@H](O)[C@@H](COP(=O)(O)O)O1	i	i	i	i	i
CC(C)c1onc(C(=O)N(C)C2CCCCC2)c1[N+](=O)[O-]	i	i	i	i	i
COc1ccc(C[C@H]2CN3C(=NC[C@H]3Cc3ccccc3)N2CCNC(=O)c2ccc(C)c(Br)c2)cc1	-5.1*	i	i	i	i
CCC1Oc2ccccc2N(CC(=O)NCCCN2CCN(c3ccc(OC)cc3)CC2)C1=O (stereo unspecified)	i	i	i	i	i
CCn1c(-c2cc(-c3ccc(C)c(C)c3)nc3ccccc23)n[nH]c1=S	i	i	i	i	i
COc1cc(/C=N/n2cnnc2)ccc1OS(=O)(=O)c1ccccc1[N+](=O)[O-]	-6.6*	i	i	i	i
Cc1nc2ccccn2c1C(=O)N/N=C/c1ccc([N+](=O)[O-])cc1	i	i	i	i	i
COc1ccc(C(=O)N/C(=C\c2cccc([N+](=O)[O-])c2)C(=O)Nc2cccc(C(=O)O)c2)cc1	-6.9*	i	i	i	i
CCCCC1(C)OC(=O)C(=Cc2ccc(N(CC)CC)cc2)C(=O)O1 (stereo unspecified)	i	44*	i	i	i
O=C1CC(c2ccccc2)CC(O)=C1C=NCc1ccncc1 (stereo unspecified)	-6.4*	i	i	i	i
S=C(Nc1ccccc1)Nc1cc(Cl)ccc1Oc1ccccc1	i	i	i	9.1*	i
CCOC(=O)N1CCN(S(=O)(=O)c2ccc(C(=O)N(CCCN(C)C)c3nc4c(F)cc(F)cc4s3)cc2)CC1	-7.9*	i	i	i	i

Assay outcomes (PubChem BioAssay)
